One data set concerns A-431. In words: Cytotoxicity against human A431 cells after 24 hrs by neutral red dye uptake assay. The settings on record: A-431, 24 h. The data set is classed as functional, cell-based. The gist of the method:
(§1)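 Cells kept in DMEM with 10% FBS at 37 °C, 5% CO2. Seeded at 20,000 cells/well, grown 24 h, then exposed 24 h to a concentration series. Neutral red (0.05%) added for 3 h at 37 °C, dye extracted with 1% acetic acid in 50% ethanol, absorbance read at 540 nm. IC50, IC05 and 95% confidence intervals derived from a downhill logistic curve fit.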

In data set [1] the test system is Mus musculus. In words: Wound healing activity in Swiss albino mouse circular excision wound model assessed as wound contraction applied topically qd after 2 days relative to control. The data set is classed as functional. Also on record: concentration or dose not given beside the values.
For data set [2], the species on record is Bos taurus. In words: Inhibition of bovine hyaluronidase assessed as sodium hyaluronate conversion to N-acetylglucosamine at 100 ug/ml by spectrophotometric analysis relative to control.
For data set [3], the system named is HaCaT. In words: Wound healing activity in human HaCaT cells assessed as wound closure rate at 2.5 ug/mL after 24 hrs by inverted microscopic analysis. In kind it is functional, cell-based. The gist of the method:
(§2)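 Confluent HaCaT monolayers scratched with a pipette tip, washed, re-fed with medium and exposed to compound for 24 h; 20% (v/v) platelet lysate served as positive control. Cells fixed in 3.7% formaldehyde and stained with 0.1% toluidine blue. Wound width measured by inverted microscope with camera at 0 and 24 h; closure taken as the width difference. Results expressed relative to control mean (100%), two independent experiments, n = 20 each.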

Data set [4] deals with HaCaT. In words: Wound healing activity in human HaCaT cells assessed as wound closure rate at 5 uM after 24 hrs by inverted microscopic analysis. In kind it is functional, cell-based. The gist of the method:
as §2

Data set [5] relates to HaCaT. In words: Wound healing activity in human HaCaT cells assessed as wound closure rate at 2 ug/mL after 24 hrs by inverted microscopic analysis. The data set is classed as functional, cell-based. The gist of the method:
as §2

The subject of data set [6] is Mus musculus. In words: Wound healing activity in Swiss albino mouse circular excision wound model assessed as wound contraction applied topically qd after 10 days (reference value: 6.29%). In kind it is functional.
The subject of data set [7] is Mus musculus. In words: Wound healing activity in Swiss albino mouse circular excision wound model assessed as wound contraction applied topically qd after 4 days relative to control. In kind it is functional. Also on record: concentration or dose not given beside the values.
Data set [8] concerns HaCaT. In words: Wound healing activity in human HaCaT cells assessed as wound closure rate at 1.7 ug/mL after 24 hrs by inverted microscopic analysis. The data set is classed as functional, cell-based. The gist of the method: as §2
Data set [9] relates to Mus musculus. In words: Wound healing activity in Swiss albino mouse circular excision wound model assessed as wound contraction applied topically qd after 8 days (reference value: 2.18%). The data set is classed as functional.
In data set [10] the target is T1, Neutrophil elastase (Homo sapiens) (UniProt P08246).
T1 sequence (whole entry): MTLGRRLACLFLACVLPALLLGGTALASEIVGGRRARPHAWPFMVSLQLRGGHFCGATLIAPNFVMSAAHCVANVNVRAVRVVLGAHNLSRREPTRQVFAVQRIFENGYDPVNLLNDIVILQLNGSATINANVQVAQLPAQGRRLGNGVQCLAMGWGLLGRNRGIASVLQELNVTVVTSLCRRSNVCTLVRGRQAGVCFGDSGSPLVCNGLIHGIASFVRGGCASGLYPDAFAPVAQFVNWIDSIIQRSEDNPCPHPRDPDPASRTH
In words: Inhibition of human neutrophil elastase assessed as N-methoxysuccinyl-Ala-Ala-Pro-Val p-nitroanilide conversion to p-nitroaniline at 50 ug/ml after 1 hr by spectrophotometric analysis relative to control. The gist of the method:
(§3)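 Sample and human neutrophil elastase (17 mU/ml) mixed in 0.1 M Tris–HCl, pH 7.5, and held 5 min at 25 °C. MeOSuc-Ala-Ala-Pro-Val p-nitroanilide was added and the mixture incubated 1 h at 37 °C. Reaction stopped with soybean trypsin inhibitor (1 mg/ml); p-nitroaniline absorbance read immediately. Inhibition given as % with S.E.M.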

Data set [11] has as its system Mus musculus. In words: Wound healing activity in Swiss albino mouse circular excision wound model assessed as wound contraction applied topically qd measured on the same day relative to control. Also on record: concentration or dose not given beside the values. In kind it is functional.
In data set [12] the test system is HaCaT. In words: Cytotoxicity against human HaCaT cells after 24 hrs by neutral red dye uptake assay. In kind it is cell-based. The gist of the method: as §1
Data set [13] is filed under the species Bos taurus. In words: Inhibition of bovine hyaluronidase assessed as sodium hyaluronate conversion to N-acetylglucosamine at 50 ug/ml by spectrophotometric analysis relative to control.
Data set [14] addresses T1, Neutrophil elastase (Homo sapiens). In words: Inhibition of human neutrophil elastase assessed as N-methoxysuccinyl-Ala-Ala-Pro-Val p-nitroanilide conversion to p-nitroaniline at 100 ug/ml after 1 hr by spectrophotometric analysis relative to control. The gist of the method:
as §3

Data set [15] relates to Mus musculus. In words: Wound healing activity in Swiss albino mouse circular excision wound model assessed as hydroxyproline content in skin applied topically qd after 7 days by spectrophotometric analysis. In kind it is functional. The gist of the method:
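Skin from ointment-treated mouse wounds (7 days) dried at 60–70 °C to constant weight, then hydrolyzed in 6 N HCl for 3 h at 130 °C. Hydrolysate neutralized to pH 7, oxidized with chloramine T and reacted with Ehrlich reagent at 60 °C. Read at 557 nm and reported as mg/g with S.E.M.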

The subject of data set [16] is HaCaT. In words: Wound healing activity in human HaCaT cells assessed as wound closure rate at 2.1 ug/mL after 24 hrs by inverted microscopic analysis. The data set is classed as functional, cell-based. The gist of the method: as §2
Data set [17] concerns Mus musculus. In words: Wound healing activity in Swiss albino mouse circular excision wound model assessed as wound contraction applied topically qd after 6 days (reference value: 3.41%). The data set is classed as functional.
Data set [18] concerns Hathewaya histolytica. In words: Inhibition of Clostridium histolyticum collagenase using N-[3-(2-Furyl)acryloyl]-Leu-Gly-Pro-Ala as substrate at 50 ug/ml after 15 mins by spectrophotometric analysis relative to control. The gist of the method:
(§4)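 Samples dissolved in DMSO and diluted in 50 mM Tricine buffer (0.4 M NaCl, 0.01 M CaCl2, pH 7.5). Clostridium histolyticum collagenase and sample preincubated 5 min at 25 °C, then incubated 15 min. FALGPA substrate, prepared at 2 mM in the same buffer, was then added. Inhibition given as % with S.E.M.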

Data set [19] deals with HaCaT. In words: Wound healing activity in human HaCaT cells assessed as wound closure rate at 2.2 ug/mL after 24 hrs by inverted microscopic analysis. The data set is classed as functional, cell-based. The gist of the method: as §2
Data set [20] has as its system Hathewaya histolytica. In words: Inhibition of Clostridium histolyticum collagenase using N-[3-(2-Furyl)acryloyl]-Leu-Gly-Pro-Ala as substrate at 100 ug/ml after 15 mins by spectrophotometric analysis relative to control. The gist of the method:
as §4

The subject of another data set is Rattus norvegicus. In words: Wound healing activity in Sprague-Dawley rat linear incision wound model assessed as tensile strength of wound applied topically qd for 9 days measured on day 10 by tensiometer (reference value: 10.6%). In kind it is functional.

Each structure is given as a SMILES string. Values after ≈ are worked out from the molar mass of the structure shown. Active and inactive are the calls of the source. The calls are words filed in the database; no cut-off is given here.

As for `CC(=O)C1=C(O)C=C2Oc3c(C(C)=O)c(O)c(C)c(O)c3[C@@]2(C)C1=O` [(+)-USNIC ACID], the concentration for half-maximal inhibition (IC50) in the data set on A-431 was 15 µg/mL (≈ 43.6 µM); in the data set with HaCaT [12] (Homo sapiens, HaCaT) it was 24 µg/mL (≈ 69.7 µM). Moreover, the Activity amounted to 17.04% in the data set with Mus musculus [1]; 1.85% with Mus musculus [6]; 14.1% with Mus musculus [7]; 5.62% with Mus musculus [9]; 19.59% in the data set on Mus musculus [11]; 36.1 mg/g in the data set with Mus musculus [15]. Besides, the Activity was found to be 10.25% with Mus musculus [17] and 31.9% with Rattus norvegicus. Besides, the inhibition is 33.1% in the data set filed under Bos taurus [2]; 22.1% in [10]; 14.4% in the data set filed under Bos taurus [13]; 36.4% in data set [14]; 27.1% in the data set on Hathewaya histolytica [18]; 51.2% in the data set with Hathewaya histolytica [20]. Moreover, the outcome in the data set on HaCaT [3], with HaCaT [4], with HaCaT [5], with HaCaT [8], with HaCaT [16] and with HaCaT [19] was Active. Also, the IC05 with HaCaT [12] (human, hacat) turned out to be 0.5 µg/mL.

The record behind these values is ChEMBL document CHEMBL2390932, “(+)-Usnic acid enamines with remarkable cicatrizing properties” (Bioorg Med Chem, 2013).
